Assay results: ChEMBL document CHEMBL3525900, “Pharmacokinetics, distribution, and metabolism of [14C]sunitinib in rats, monkeys, and humans” (Drug Metab Dispos, 2012)

Experiments:
Small intestine [1] = experiment: Drug concentration in male albino rat small intestine assessed as radioactivity per gram of tissue at 20 mg/kg administered as single dose via gastric gavage measured after 3 hrs by autoradiographic analysis; type: ADME, organism-based; set-up: dose 20 mg/kg, dosed compound name [14C]Sunitinib; conditions: in vivo, po
Adrenal [2] = experiment: Drug concentration in male albino rat adrenal assessed as radioactivity per gram of tissue at 20 mg/kg administered as single dose via gastric gavage measured after 24 hrs by autoradiographic analysis; type: ADME, organism-based; set-up: dose 20 mg/kg, dosed compound name [14C]Sunitinib; conditions: in vivo, po
[3] = Drug concentration in female albino rat eye assessed as radioactivity per gram of tissue at 20 mg/kg administered as single dose via gastric gavage measured after 6 hrs by autoradiographic analysis; type: ADME, organism-based; set-up: dose 20 mg/kg, dosed compound name [14C]Sunitinib; conditions: in vivo, po
Procedure, shortened: (§1)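 Sprague Dawley albino rats, ca 7-8 weeks old, dosed once by gastric gavage with [14C]sunitinib L-malate (15 mg freebase/kg, 100 µCi/kg). One male and one female killed by CO2 at 3, 6, 24, 72 and 168 h. Carcasses frozen in solid CO2/hexane, embedded and cut into 30 µm sagittal sections, then freeze-dried. Radioactivity quantified by whole-body autoradiography against standards by regression, background subtracted.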

Kidney [4] = experiment: Drug concentration in female albino rat kidney assessed as radioactivity per gram of tissue at 20 mg/kg administered as single dose via gastric gavage measured after 3 hrs by autoradiographic analysis; type: ADME, organism-based; set-up: dose 20 mg/kg, dosed compound name [14C]Sunitinib; conditions: in vivo, po; procedure, shortened: as §1
[5] = Drug concentration in female albino rat preputial gland assessed as radioactivity per gram of tissue at 20 mg/kg administered as single dose via gastric gavage measured after 24 hrs by autoradiographic analysis; type: ADME, organism-based; set-up: dose 20 mg/kg, dosed compound name [14C]Sunitinib; conditions: in vivo, po; procedure, shortened: as §1
Lung [6] = experiment: Drug concentration in male albino rat lung assessed as radioactivity per gram of tissue at 20 mg/kg administered as single dose via gastric gavage measured after 24 hrs by autoradiographic analysis; type: ADME, organism-based; set-up: dose 20 mg/kg, dosed compound name [14C]Sunitinib; conditions: in vivo, po
Zone of skin = experiment: Drug concentration in female albino rat abdomen skin assessed as radioactivity per gram of tissue at 20 mg/kg administered as single dose via gastric gavage measured after 24 hrs by autoradiographic analysis; type: ADME, organism-based; set-up: dose 20 mg/kg, dosed compound name [14C]Sunitinib; conditions: in vivo, po
Procedure, shortened: (§2)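 Sprague Dawley (albino) rats, ca 7-8 weeks old, received a single gastric-gavage dose of [14C]sunitinib L-malate at 20 mg/kg (15 mg freebase/kg, 100 µCi/kg). One animal per sex killed by CO2 at 3, 6, 24, 72 and 168 h, then frozen in CO2/hexane. 30 µm sagittal sections were cut and freeze-dried. Radioactivity per gram quantified by whole-body autoradiography using regression against standards. LOQ 0.04–0.06 µg freebase equiv/g.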

Adrenal [7] = experiment: Drug concentration in male albino rat adrenal assessed as radioactivity per gram of tissue at 20 mg/kg administered as single dose via gastric gavage measured after 6 hrs by autoradiographic analysis; type: ADME, organism-based; set-up: dose 20 mg/kg, dosed compound name [14C]Sunitinib; conditions: in vivo, po
Large intestine [8] = experiment: Drug concentration in male albino rat large intestine assessed as radioactivity per gram of tissue at 20 mg/kg administered as single dose via gastric gavage measured after 72 hrs by autoradiographic analysis; type: ADME, organism-based; set-up: dose 20 mg/kg, dosed compound name [14C]Sunitinib; conditions: in vivo, po
Spleen [9] = experiment: Drug concentration in female albino rat spleen assessed as radioactivity per gram of tissue at 20 mg/kg administered as single dose via gastric gavage measured after 6 hrs by autoradiographic analysis; type: ADME, organism-based; set-up: dose 20 mg/kg, dosed compound name [14C]Sunitinib; conditions: in vivo, po
Adrenal [10] = experiment: Drug concentration in male Lister Hooded pigmented rat adrenal assessed as radioactivity per gram of tissue at 20 mg/kg administered as single dose via gastric gavage measured after 336 hrs by autoradiographic analysis; type: ADME, organism-based; set-up: dose 20 mg/kg, dosed compound name [14C]Sunitinib; conditions: in vivo, po
[11] = Drug concentration in female albino rat skeletal muscle assessed as radioactivity per gram of tissue at 20 mg/kg administered as single dose via gastric gavage measured after 3 hrs by autoradiographic analysis; type: ADME, organism-based; set-up: dose 20 mg/kg, dosed compound name [14C]Sunitinib; conditions: in vivo, po
Spinal cord = experiment: Drug concentration in female albino rat spinal cord assessed as radioactivity per gram of tissue at 20 mg/kg administered as single dose via gastric gavage measured after 6 hrs by autoradiographic analysis; type: ADME, organism-based; set-up: dose 20 mg/kg, dosed compound name [14C]Sunitinib; conditions: in vivo, po
[12] = Drug recovery in feces of male Sprague-Dawley rat at 15 mg/kg, po administered as single dose during 0 to 72 hrs by liquid scintillation counting; type: ADME, organism-based; set-up: dose 15 mg/kg, dosed compound name [14C]Sunitinib, route oral; conditions: in vivo
[13] = Drug recovery in urine of male Sprague-Dawley rat at 15 mg/kg, po administered as single dose during 0 to 72 hrs by liquid scintillation counting; type: ADME, organism-based; set-up: dose 15 mg/kg, dosed compound name [14C]Sunitinib, route oral; conditions: in vivo
Stomach = experiment: Drug concentration in female albino rat stomach assessed as radioactivity per gram of tissue at 20 mg/kg administered as single dose via gastric gavage measured after 3 hrs by autoradiographic analysis; type: ADME, organism-based; set-up: dose 20 mg/kg, dosed compound name [14C]Sunitinib; conditions: in vivo, po
Blood = experiment: Drug concentration in male Lister Hooded pigmented rat blood assessed as radioactivity per gram of tissue at 20 mg/kg administered as single dose via gastric gavage measured after 24 hrs by autoradiographic analysis; type: ADME, organism-based; set-up: dose 20 mg/kg, dosed compound name [14C]Sunitinib; conditions: in vivo, po
Homo sapiens = experiment: Total drug recovery in human at 50 mg, po administered as single dose during 0 to 504 hrs by liquid scintillation counting; type: ADME, organism-based; set-up: dosed compound name [14C]Sunitinib; conditions: in vivo
Lung [14] = experiment: Drug concentration in male Lister Hooded pigmented rat lung assessed as radioactivity per gram of tissue at 20 mg/kg administered as single dose via gastric gavage measured after 24 hrs by autoradiographic analysis; type: ADME, organism-based; set-up: dose 20 mg/kg, dosed compound name [14C]Sunitinib; conditions: in vivo, po
[15] = Drug recovery in urine of human at 50 mg, po administered as single dose during 0 to 504 hrs by liquid scintillation counting; type: ADME, organism-based; set-up: dosed compound name [14C]Sunitinib; conditions: in vivo
Spleen [16] = experiment: Drug concentration in male Lister Hooded pigmented rat spleen assessed as radioactivity per gram of tissue at 20 mg/kg administered as single dose via gastric gavage measured after 168 hrs by autoradiographic analysis; type: ADME, organism-based; set-up: dose 20 mg/kg, dosed compound name [14C]Sunitinib; conditions: in vivo, po
[17] = Drug concentration in female albino rat bladder assessed as radioactivity per gram of tissue at 20 mg/kg administered as single dose via gastric gavage measured after 24 hrs by autoradiographic analysis; type: ADME, organism-based, Urinary bladder; set-up: dose 20 mg/kg, dosed compound name [14C]Sunitinib; conditions: in vivo, po; procedure, shortened: as §2
Large intestine [18] = experiment: Drug concentration in female Lister Hooded pigmented rat large intestine assessed as radioactivity per gram of tissue at 20 mg/kg administered as single dose via gastric gavage measured after 24 hrs by autoradiographic analysis; type: ADME, organism-based; set-up: dose 20 mg/kg, dosed compound name [14C]Sunitinib; conditions: in vivo, po
Procedure, shortened: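 Lister Hooded (pigmented) rats, ca 7-8 weeks old, acclimated 7 days, given [14C]sunitinib L-malate by gastric gavage at 20 mg/kg (15 mg freebase/kg, 100 µCi/kg). One male and one female killed by CO2 at 24, 72, 168 and 336 h. Carcasses frozen in solid CO2/hexane and embedded in frozen cellulose. 30 µm sagittal cryosections were freeze-dried. Tissue radioactivity measured by quantitative whole-body autoradiography against calibration standards, with background subtracted.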

[19] = Drug concentration in male Lister Hooded pigmented rat bone marrow assessed as radioactivity per gram of tissue at 20 mg/kg administered as single dose via gastric gavage measured after 168 hrs by autoradiographic analysis; type: ADME, organism-based; set-up: dose 20 mg/kg, dosed compound name [14C]Sunitinib; conditions: in vivo, po
Heart = experiment: Drug concentration in male albino rat heart assessed as radioactivity per gram of tissue at 20 mg/kg administered as single dose via gastric gavage measured after 6 hrs by autoradiographic analysis; type: ADME, organism-based; set-up: dose 20 mg/kg, dosed compound name [14C]Sunitinib; conditions: in vivo, po
Spleen [20] = experiment: Drug concentration in male Lister Hooded pigmented rat spleen assessed as radioactivity per gram of tissue at 20 mg/kg administered as single dose via gastric gavage measured after 24 hrs by autoradiographic analysis; type: ADME, organism-based; set-up: dose 20 mg/kg, dosed compound name [14C]Sunitinib; conditions: in vivo, po
Pancreas = experiment: Drug concentration in male albino rat pancreas assessed as radioactivity per gram of tissue at 20 mg/kg administered as single dose via gastric gavage measured after 3 hrs by autoradiographic analysis; type: ADME, organism-based; set-up: dose 20 mg/kg, dosed compound name [14C]Sunitinib; conditions: in vivo, po
Small intestine [21] = experiment: Drug concentration in male Lister Hooded pigmented rat small intestine assessed as radioactivity per gram of tissue at 20 mg/kg administered as single dose via gastric gavage measured after 24 hrs by autoradiographic analysis; type: ADME, organism-based; set-up: dose 20 mg/kg, dosed compound name [14C]Sunitinib; conditions: in vivo, po
Large intestine [22] = experiment: Drug concentration in male albino rat large intestine assessed as radioactivity per gram of tissue at 20 mg/kg administered as single dose via gastric gavage measured after 24 hrs by autoradiographic analysis; type: ADME, organism-based; set-up: dose 20 mg/kg, dosed compound name [14C]Sunitinib; conditions: in vivo, po
Kidney [23] = experiment: Drug concentration in female albino rat kidney assessed as radioactivity per gram of tissue at 20 mg/kg administered as single dose via gastric gavage measured after 6 hrs by autoradiographic analysis; type: ADME, organism-based; set-up: dose 20 mg/kg, dosed compound name [14C]Sunitinib; conditions: in vivo, po; procedure, shortened: as §1

SMILES: CCN(CC)CCNC(=O)c1c(C)[nH]c(/[14CH]=C2\C(=O)Nc3ccc(F)cc32)c1C.O=C(O)C[C@H](O)C(=O)O
- Radiolabel recovery (Small intestine [1]): 8.91 ugequiv
- Radiolabel recovery (Adrenal [2]): 4.11 ugequiv
- Radiolabel recovery [3]: 1.18 ugequiv
- Radiolabel recovery (Kidney [4]): 16.11 ugequiv
- Radiolabel recovery [5]: 5.79 ugequiv
- Radiolabel recovery (Lung [6]): 0.87 ugequiv
- Radiolabel recovery (Zone of skin): 4.16 ugequiv
- Radiolabel recovery (Adrenal [7]): 13.57 ugequiv
- Radiolabel recovery (Large intestine [8]): 0.08 ugequiv
- Radiolabel recovery (Spleen [9]): 27.96 ugequiv
- Radiolabel recovery (Adrenal [10]): 0.16 ugequiv
- Radiolabel recovery [11]: 3.97 ugequiv
- Radiolabel recovery (Spinal cord): 0.35 ugequiv
- Radiolabel recovery [12]: 75.2%
- Radiolabel recovery [13]: 8.5%
- Radiolabel recovery (Stomach): 15.45 ugequiv
- Radiolabel recovery (Blood): 0.16 ugequiv
- Radiolabel recovery (Homo sapiens): 77%
- Radiolabel recovery (Lung [14]): 1.55 ugequiv
- Radiolabel recovery [15]: 16%
- Radiolabel recovery (Spleen [16]): 0.06 ugequiv
- Radiolabel recovery [17]: 0.54 ugequiv
- Radiolabel recovery (Large intestine [18]): 0.78 ugequiv
- Radiolabel recovery [19]: 0.06 ugequiv
- Radiolabel recovery (Heart): 4.61 ugequiv
- Radiolabel recovery (Spleen [20]): 1.63 ugequiv
- Radiolabel recovery (Pancreas): 11.1 ugequiv
- Radiolabel recovery (Small intestine [21]): 0.82 ugequiv
- Radiolabel recovery (Large intestine [22]): 1.5 ugequiv
- Radiolabel recovery (Kidney [23]): 16.48 ugequiv
